Measured values gathered from unrelated publications.
Protocols differ between the studies behind these lines.
glgA: glgA (Escherichia coli, UniProt P0A6U8)
CASP7: Caspase-7 (CASP7, Homo sapiens, UniProt P55210)

O=C(Nc1cccnn1)N1CCN([C@@H]2CCOc3cc(C(F)(F)F)ccc32)CC1  inhibition (Alpha-2B adrenergic receptor (ADRA2B, Homo sapiens, UniProt P18089); ligand displacement; 20 µM): 45%
Cc1nn(C)cc1-c1nc2c(N3CCN(Cc4ccc(Cl)cc4)CC3)c(Cl)cnc2[nH]1  remaining binding (Dual specificity testis-specific protein kinase 1 (TESK1, Homo sapiens, UniProt Q15569); binding, competition with immobilised ligand; 1 µM): 87%
COc1ncccc1-c1cnn2ccc(N3CCN(C(=O)OC(C)C)CC3)nc12  remaining binding (Mitogen-activated protein kinase kinase kinase 15 (MAP3K15, Homo sapiens, UniProt Q6ZN16); binding, competition with immobilised ligand; 1 µM): 86%
Nc1ncc(-c2nc(N3CCOCC3)nc(N3CCOCC3)n2)c(C(F)F)n1  remaining signal (5-hydroxytryptamine receptor 1B (Htr1b, Rattus norvegicus, UniProt P28564); cell-free assay, radioligand; 10 µM): 115%
N=C(N)c1ccc2cc(OC(=O)c3ccc(N=C(N)N)cc3)ccc2c1  inhibition (Ubiquitin carboxyl-terminal hydrolase isozyme L3 (UCHL3, Homo sapiens, UniProt P15374); enzyme activity, inhibitor; 10 µM): 6%
C=CC(=O)N1CCC[C@@H](n2nc(-c3ccc(Oc4ccccc4)cc3)c3c(N)ncnc32)C1  remaining signal (Dual specificity tyrosine-phosphorylation-regulated kinase 1B (DYRK1B, Homo sapiens, UniProt Q9Y463); cell-free assay; 0.1 µM): 195%
Nc1ncnc2c1ncn2[C@@H]1O[C@H](COP(=O)(O)OP(=O)(O)O[C@H]2O[C@H](CO)[C@@H](O)[C@H](O)[C@H]2O)[C@@H](O)[C@H]1O  Km (glgA; enzyme activity, substrate): 420 µM
CSCC[C@H](NC(=O)[C@@H](NC(=O)[C@@H](N)Cc1ccc(O)cc1)C(C)C)C(=O)NCC(=O)N[C@@H](Cc1c[nH]cn1)C(=O)O  Emax (Melanocyte-stimulating hormone receptor (Mc1r, Mus musculus, UniProt Q01727); cAMP, agonist; HEK293): 60%
OC[C@H]1NC[C@@H](O)[C@@H]1O  activity vs control (glgA; enzyme activity, inhibitor; 500 µM): 72%
CC(=O)N[C@@H](CC(=O)O)C(=O)N[C@@H](CC(N)=O)C(=O)N[C@@H](CC(C)C)C(=O)N[C@H](C=O)CC(=O)O  inhibition (CASP7; enzyme activity, inhibitor; 50 nM): 43%
C#Cc1n[nH]c2c(-c3cn(C(C)c4ccccn4)c(=O)[nH]c3=O)cc(F)cc12 (stereo not shown)  inhibition (Phosphatidylinositol 4,5-bisphosphate 3-kinase catalytic subunit gamma isoform (PIK3CG, Homo sapiens, UniProt P48736); enzyme activity, inhibitor; 1 µM): 14.7%
CCN(CC)CCCC[C@H](NC(=O)[C@H](CC(C)C)NC(=O)[C@H](C)NC(=O)[C@H](Cc1ccccc1)NC(=O)c1ccc(C(C)(C)C)cc1)C(=O)N[C@@H](CO)C(=O)OC  ΔTm (CREB-binding protein (CREBBP, Homo sapiens, UniProt Q92793); thermal stability, DSF; 25 µM): 0.35 °C
CN(C)C(=O)COC(=O)Cc1ccc(OC(=O)c2ccc(NC(=N)N)cc2)cc1  inhibition (CASP7; enzyme activity, inhibitor; 10 µM): 0%
